{"data": "Assay results from different studies", "FGFR3 G697C": "Fibroblast growth factor receptor 3 (FGFR3, Homo sapiens, UniProt P22607, G697C)", "FGFR3": "Fibroblast growth factor receptor 3 (FGFR3, Homo sapiens, UniProt P22607)", "FGFR3 K650E": "Fibroblast growth factor receptor 3 (FGFR3, Homo sapiens, UniProt P22607, K650E)", "note": "Lines come from different studies, so protocols differ."}
{"SMILES": "N[C@H]1CCN(c2nccc(-c3cnn4ncccc34)n2)C1", "target": "FGFR3 G697C", "assay": "binding", "conditions": "1 µM", "quantity": "remaining binding", "result": "100%"}
{"SMILES": "Cc1nc(Cc2cccc(C(F)(F)F)c2)sc1-c1ccc(C(N)=O)nc1", "target": "FGFR3", "assay": "cell-free assay, competition with immobilised ligand", "conditions": "1 µM", "quantity": "remaining binding", "result": "100%"}
{"SMILES": "Cc1cnn2ncc(-c3ccnc(N(C)C)n3)c2c1", "target": "FGFR3 G697C", "assay": "binding", "conditions": "1 µM", "quantity": "remaining binding", "result": "82%"}
{"SMILES": "COc1cc2ncnc(Nc3ccc(F)c(Cl)c3)c2cc1OCCCN1CCOCC1", "target": "FGFR3", "assay": "cell-free assay", "conditions": "0.5 µM", "quantity": "remaining signal", "result": "79.3%"}
{"SMILES": "CN(C)c1nccc(-c2cnc3ncccn23)n1", "target": "FGFR3", "assay": "binding", "conditions": "1 µM", "quantity": "remaining binding", "result": "100%"}
{"SMILES": "Cc1cc(NC(=O)c2cccc3cc(-c4cccc5[nH]nc(N)c45)ccc23)ccc1F", "target": "FGFR3", "assay": "enzyme activity, inhibitor", "conditions": "0.1 µM", "quantity": "activity vs control", "result": "98%"}
{"SMILES": "CS(=O)(=O)Nc1cccc(-c2csc(NC(=O)CSc3nc4nccnc4c(=O)n3CCc3ccccc3)n2)c1", "target": "FGFR3", "assay": "enzyme activity, inhibitor", "conditions": "10 µM", "quantity": "inhibition", "result": "-15%"}
{"SMILES": "COc1cc2ncnc(Nc3ccc(Oc4ccccc4)cc3C)c2cc1OC", "target": "FGFR3 K650E", "assay": "enzyme activity, inhibitor", "conditions": "1 µM", "quantity": "inhibition", "result": "0%"}
{"SMILES": "Cc1ccc(C(=O)Nc2ccc(CN3CCN(C)CC3)c(C(F)(F)F)c2)cc1C#Cc1cnc2cccnn12", "target": "FGFR3", "assay": "cell-free assay", "conditions": "23.5 nM", "quantity": "remaining signal", "result": "62%"}
{"SMILES": "O=C(O)[C@@H]1[C@@H](Cn2nnc3ccccc3c2=O)CC[C@H]1C(=O)c1ccc(OCCC2CCOCC2)cc1", "target": "FGFR3 G697C", "assay": "cell-free assay, competition with immobilised ligand", "conditions": "1 µM", "quantity": "remaining binding", "result": "92%"}
{"SMILES": "C[C@@H]1CCN(c2nccc(-c3cnn4ncccc34)n2)C1", "target": "FGFR3 G697C", "assay": "binding", "conditions": "1 µM", "quantity": "remaining binding", "result": "100%"}
{"SMILES": "CNCc1ccc(-c2cc(-c3nc(-c4ccc(S(=O)(=O)C(C)C)cc4)cnc3N)on2)cc1", "target": "FGFR3", "assay": "enzyme activity, inhibitor", "conditions": "0.4 µM", "quantity": "inhibition", "result": "0%"}
{"SMILES": "Cc1sc(C(=O)NC2COC2)cc1-n1cc(NC(=O)Nc2c(F)cccc2Cl)cn1", "target": "FGFR3", "assay": "enzyme activity, inhibitor", "conditions": "10 µM", "quantity": "remaining activity", "result": "137%"}
{"SMILES": "Nc1ncnc2occ(-c3ccc(NC(=O)Nc4cc(C(F)(F)F)ccc4F)cc3)c12", "target": "FGFR3", "assay": "cell-free assay", "conditions": "20 µM", "quantity": "remaining signal", "result": "0.75%"}
{"SMILES": "CC(C)(O)[C@H]1CC[C@H](Nc2ccc3ncc(-c4cccc(C(F)(F)F)c4)n3n2)CC1", "target": "FGFR3", "assay": "enzyme activity, inhibitor", "conditions": "1 µM", "quantity": "remaining activity", "result": "102%"}
{"SMILES": "C[C@@]1(Cc2ccc(C#N)cc2)C(=O)N(c2cc(Cl)cc(Cl)c2)c2ncc(C(=O)NC3(c4nc(C5CCC5)no4)CC3)n21", "target": "FGFR3 G697C", "assay": "cell-free assay, competition with immobilised ligand", "conditions": "1 µM", "quantity": "remaining binding", "result": "100%"}
{"SMILES": "COc1cc2ncnc(Nc3ccc(Oc4ccccc4)c(C)c3C)c2cc1OC", "target": "FGFR3 K650E", "assay": "enzyme activity, inhibitor", "conditions": "1 µM", "quantity": "inhibition", "result": "3%"}
{"SMILES": "CCN(CC)c1ccc(C2=NNC(=O)CC2C)cc1[N+](=O)[O-] (centres unmarked)", "target": "FGFR3", "assay": "enzyme activity, inhibitor", "conditions": "10 µM", "quantity": "remaining activity", "result": "93%"}
{"SMILES": "C[C@H](c1cccc(C#N)c1)n1cc(Cl)cc(C(N)=O)c1=N", "target": "FGFR3", "assay": "cell-free assay, competition with immobilised ligand", "conditions": "1 µM", "quantity": "remaining binding", "result": "88%"}
{"SMILES": "CN(C)c1ncc(F)c(-c2cnn3ncccc23)n1", "target": "FGFR3 G697C", "assay": "binding", "conditions": "1 µM", "quantity": "remaining binding", "result": "100%"}
{"SMILES": "CCN(CC)CCNC(=O)c1c(C)[nH]c(/C=C2\\C(=O)Nc3ccc(F)cc32)c1C", "target": "FGFR3", "assay": "enzyme activity, inhibitor", "conditions": "0.3 µM", "quantity": "inhibition", "result": "61%"}
{"SMILES": "CC/C(=N\\NC(=O)NCc1cccc(O)c1)c1ccc(O)c(C)c1O", "target": "FGFR3", "assay": "enzyme activity, inhibitor", "conditions": "0.1 µM", "quantity": "inhibition", "result": "2.2%"}
{"SMILES": "COc1cc(Cl)c(C(=O)N[C@@H](CN[C@H]2CC[C@@H](N)CC2)Cc2ccc(C#N)cc2)cc1-c1ccc(CN[C@H](C)c2ccc(C)cc2)o1", "target": "FGFR3", "assay": "enzyme activity, inhibitor", "conditions": "1 µM", "quantity": "remaining activity", "result": "85%"}
{"SMILES": "C=CC(=O)Nc1cc(Nc2nccc(Nc3cc(Cl)c(F)cc3C(C)(C)O)n2)c(OC)cc1N1CC[C@@H](N(C)C)C1", "target": "FGFR3", "assay": "enzyme activity, inhibitor", "conditions": "1 µM", "quantity": "inhibition", "result": "4%"}
{"SMILES": "Cc1ccc(Nc2nccc(N(C)c3ccc4c(C)n(C)nc4c3)n2)cc1S(N)(=O)=O", "target": "FGFR3", "assay": "enzyme activity, inhibitor", "conditions": "10 µM", "quantity": "inhibition", "result": "99%"}
{"SMILES": "COc1ccc(COc2ccc(Cc3cnc(N)nc3N)cc2OC)cc1", "target": "FGFR3", "assay": "cell-free assay", "conditions": "0.5 µM", "quantity": "remaining signal", "result": "105%"}
{"SMILES": "CCCS(=O)(=O)Nc1ccc(F)c(C(=O)c2c[nH]c3ncc(-c4ccc(Cl)cc4)cc23)c1F", "target": "FGFR3", "assay": "enzyme activity, inhibitor", "conditions": "1 µM", "quantity": "inhibition", "result": "< 10%"}
{"SMILES": "COc1cc(-c2cn(C3CCc4c(F)cccc4N(CC(F)(F)F)C3=O)nn2)ccc1-n1cnc(C)c1 (centres unmarked)", "target": "FGFR3", "assay": "cell-free assay, competition with immobilised ligand", "conditions": "1 µM", "quantity": "remaining binding", "result": "100%"}
{"SMILES": "O=C1Nc2ccc(Cl)cc2C1=Cc1cc(Cl)c(O)c(Cl)c1", "target": "FGFR3", "assay": "cell-free assay", "conditions": "0.5 µM", "quantity": "remaining signal", "result": "94%"}
{"SMILES": "Cc1c(NC(=O)c2cc(C(N)=O)nc3cc(F)ccc23)c(C(F)(F)F)nn1Cc1ccc(C(C)(C)C)cc1", "target": "FGFR3", "assay": "cell-free assay, competition with immobilised ligand", "conditions": "1 µM", "quantity": "remaining binding", "result": "92%"}
{"SMILES": "CC(C)(C)c1nc(-c2cccc(NS(=O)(=O)c3c(F)cccc3F)c2F)c(-c2ccnc(N)n2)s1", "target": "FGFR3", "assay": "enzyme activity, inhibitor, radiometric", "conditions": "1 µM", "quantity": "remaining activity", "result": "118%"}
{"SMILES": "CCOCCn1cc(C(=O)Nc2ccc(-n3nc(-c4cccnc4)cc3C(F)(F)F)cn2)ccc1=O", "target": "FGFR3", "assay": "cell-free assay, competition with immobilised ligand", "conditions": "1 µM", "quantity": "remaining binding", "result": "84%"}
{"SMILES": "Nc1nc(Nc2ccc(S(N)(=O)=O)cc2)nn1C(=O)c1c(F)cccc1F", "target": "FGFR3", "assay": "cell-free assay", "conditions": "0.5 µM", "quantity": "remaining signal", "result": "46.4%"}
{"SMILES": "CNc1cccc2cc(C(=O)Nc3ccc(C(=O)O)cc3)c(=O)[nH]c12", "target": "FGFR3", "assay": "enzyme activity, inhibitor", "conditions": "10 µM", "quantity": "inhibition", "result": "-1.1%"}
{"SMILES": "C[C@@H]1CN(c2cc(-c3n[nH]c4ccc(OC5(C)CC5)cc34)ncn2)C[C@H](C)O1", "target": "FGFR3 G697C", "assay": "cell-free assay, competition with immobilised ligand", "conditions": "0.1 µM", "quantity": "remaining binding", "result": "86%"}
